Activity data for two molecules are collected here from ChEMBL document CHEMBL1240369, “Antiviral efficacy of the novel compound BIT225 against HIV-1 release from human macrophages” (Antimicrob Agents Chemother, 2010).

For the experiment, the target named is Protease (Human immunodeficiency virus 1) (UniProt Q9YQ12). Nature of the experiment: Inhibition of HIV1 protease assessed as substrate cleavage by cell free assay. Summed up:
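Cell-free fluorometric protease assay: compound (1–100 μM) was premixed with 2 μM quenched HIV-1 protease substrate 1. Background fluorescence (ex 340/em 490 nm) was read every 5 s for 5 min. HIV-1 protease was then added at 1.5% and cleavage followed for a further 5 min. LPV and EFV served as controls.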

Calls of active or inactive are those of the source. The calls are words filed in the database; no cut-off is given here.

Sequence of Protease (Human immunodeficiency virus 1) (Q9YQ12 as listed by the source): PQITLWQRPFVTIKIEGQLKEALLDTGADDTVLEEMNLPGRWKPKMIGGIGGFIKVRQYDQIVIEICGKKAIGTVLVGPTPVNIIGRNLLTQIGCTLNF

Take `O=C1Nc2ccc(Cl)cc2[C@@](C#CC2CC2)(C(F)(F)F)O1`: the result was inactive.

For the molecule `Cc1cccc(C)c1OCC(=O)N[C@@H](Cc1ccccc1)[C@@H](O)C[C@H](Cc1ccccc1)NC(=O)[C@H](C(C)C)N1CCCNC1=O`, the outcome was Active.
